pIC50: −log10 of the molar value. ≈ marks a conversion by molar mass, not a printed value. Calls of active or inactive are those of the source. The rule behind the calls is not given here.
Key:
[1] = system: Mycobacterium tuberculosis; assay: Antibacterial activity against Mycobacterium tuberculosis H37Rv after 7 days by microplate alamar blue assay method; assay type: functional; settings: 168 h
In short: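 Mtb H37Rv inoculum taken from fresh LJ medium, resuspended in 7H9-S (7H9, 0.1% casitone, 0.5% glycerol, OADC), adjusted to McFarland No. 1 and diluted 1:20. Two-fold serial drug dilutions in 7H9-S, with growth and sterile controls. Incubated 7 days at 37 °C, alamar blue added, reincubated overnight. MIC taken as lowest concentration preventing the blue-to-pink colour change.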

DNA gyrase subunit B = DNA gyrase subunit B (Mycobacterium smegmatis, UniProt P0C559); assay: Inhibition of 6-His-tagged Mycobacterium smegmatis GyrB expressed in Escherichia coli BL21 (DE3) pLysS cells incubated for 100 mins in presence of ATP by malachite green dye based ATP assay; design: species or system Mycolicibacterium smegmatis
Sequence of DNA gyrase subunit B (P0C559 whole entry): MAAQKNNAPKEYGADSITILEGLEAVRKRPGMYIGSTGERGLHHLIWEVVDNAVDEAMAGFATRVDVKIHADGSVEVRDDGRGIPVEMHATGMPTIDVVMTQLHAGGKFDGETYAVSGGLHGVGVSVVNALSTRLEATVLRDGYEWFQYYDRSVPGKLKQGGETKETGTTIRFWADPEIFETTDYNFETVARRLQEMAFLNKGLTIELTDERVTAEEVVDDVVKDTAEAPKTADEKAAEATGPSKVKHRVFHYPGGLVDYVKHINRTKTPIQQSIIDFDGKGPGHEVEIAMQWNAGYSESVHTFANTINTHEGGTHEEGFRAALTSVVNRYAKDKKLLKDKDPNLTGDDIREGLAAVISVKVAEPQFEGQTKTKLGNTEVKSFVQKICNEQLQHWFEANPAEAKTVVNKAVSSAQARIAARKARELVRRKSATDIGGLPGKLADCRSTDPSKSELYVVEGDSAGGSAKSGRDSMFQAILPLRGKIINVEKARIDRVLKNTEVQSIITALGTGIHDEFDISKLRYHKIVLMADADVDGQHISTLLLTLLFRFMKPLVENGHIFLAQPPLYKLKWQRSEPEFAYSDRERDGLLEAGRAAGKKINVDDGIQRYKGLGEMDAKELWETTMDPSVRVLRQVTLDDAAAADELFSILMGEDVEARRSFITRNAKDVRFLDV

[2] = molecular target: DNA gyrase subunit A/DNA gyrase subunit B (Mycobacterium tuberculosis (strain ATCC 25618 / H37Rv), UniProt P9WG45+P9WG47); assay: Inhibition of Mycobacterium tuberculosis DNA gyrase supercoiling activity using relaxed pBR322 substrate incubated for 30 mins by ethidium bromide staining method
Sequence of DNA gyrase subunit A/DNA gyrase subunit B (P9WG45 whole entry): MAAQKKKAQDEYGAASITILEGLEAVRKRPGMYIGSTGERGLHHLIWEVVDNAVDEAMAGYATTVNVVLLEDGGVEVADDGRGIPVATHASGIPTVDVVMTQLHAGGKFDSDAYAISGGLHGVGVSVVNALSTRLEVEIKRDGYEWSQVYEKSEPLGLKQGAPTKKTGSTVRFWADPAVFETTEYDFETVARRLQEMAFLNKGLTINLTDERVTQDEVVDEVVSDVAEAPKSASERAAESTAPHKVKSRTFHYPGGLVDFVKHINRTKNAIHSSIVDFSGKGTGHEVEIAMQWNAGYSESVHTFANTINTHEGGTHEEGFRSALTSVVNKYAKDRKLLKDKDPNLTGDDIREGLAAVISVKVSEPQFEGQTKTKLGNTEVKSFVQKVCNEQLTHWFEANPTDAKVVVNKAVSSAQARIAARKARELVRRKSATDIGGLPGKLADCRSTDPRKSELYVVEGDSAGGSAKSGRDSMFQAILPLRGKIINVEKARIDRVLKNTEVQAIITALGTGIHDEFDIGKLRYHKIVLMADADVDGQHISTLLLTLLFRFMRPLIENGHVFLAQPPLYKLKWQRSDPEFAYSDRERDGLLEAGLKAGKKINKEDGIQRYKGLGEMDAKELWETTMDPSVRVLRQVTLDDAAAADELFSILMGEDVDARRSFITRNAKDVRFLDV
Sequence of DNA gyrase subunit A/DNA gyrase subunit B (P9WG47 whole entry): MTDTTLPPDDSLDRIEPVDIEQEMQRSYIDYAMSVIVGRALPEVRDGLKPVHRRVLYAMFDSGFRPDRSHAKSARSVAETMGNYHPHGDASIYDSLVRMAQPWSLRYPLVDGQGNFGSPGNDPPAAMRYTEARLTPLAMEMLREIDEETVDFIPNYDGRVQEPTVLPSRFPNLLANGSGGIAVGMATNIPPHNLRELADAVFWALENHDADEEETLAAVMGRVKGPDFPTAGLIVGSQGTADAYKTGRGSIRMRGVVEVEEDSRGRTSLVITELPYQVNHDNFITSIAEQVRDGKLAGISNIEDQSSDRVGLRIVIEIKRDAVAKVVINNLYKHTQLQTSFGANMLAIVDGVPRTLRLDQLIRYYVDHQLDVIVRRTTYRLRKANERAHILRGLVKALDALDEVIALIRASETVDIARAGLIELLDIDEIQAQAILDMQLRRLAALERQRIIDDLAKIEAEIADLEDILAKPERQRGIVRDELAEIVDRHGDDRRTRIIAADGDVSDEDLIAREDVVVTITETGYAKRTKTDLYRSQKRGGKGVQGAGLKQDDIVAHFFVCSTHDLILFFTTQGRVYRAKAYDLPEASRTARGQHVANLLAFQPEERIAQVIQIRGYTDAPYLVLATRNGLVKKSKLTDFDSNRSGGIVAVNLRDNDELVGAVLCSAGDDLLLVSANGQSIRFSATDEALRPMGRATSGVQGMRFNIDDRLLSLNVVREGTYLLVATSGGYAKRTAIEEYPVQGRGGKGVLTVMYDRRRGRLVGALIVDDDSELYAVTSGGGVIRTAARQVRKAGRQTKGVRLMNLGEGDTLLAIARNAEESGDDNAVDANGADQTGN

[3] = Cytotoxicity against mouse RAW264.7 cells assessed as inhibition of cell viability at 100 uM after 48 hrs by MTT assay; assay type: cell-based; settings: read-out: INH
In short: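 RAW 264.7 mouse macrophages, 5 × 10^5 cells per well, exposed to compounds at 37 °C, 5% CO2 for 48 h. MTT added about 4 h before the end, then supernatant removed and DMSO added. Absorbance read at 560 nm against blank, triplicate wells per concentration, result expressed as % inhibition.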

[4] = molecular target: DNA gyrase subunit B (Mycobacterium smegmatis) (UniProt P0C559); settings: Mycolicibacterium smegmatis
Sequence of DNA gyrase subunit B (Mycobacterium smegmatis) (P0C559 2-675 limits assumed): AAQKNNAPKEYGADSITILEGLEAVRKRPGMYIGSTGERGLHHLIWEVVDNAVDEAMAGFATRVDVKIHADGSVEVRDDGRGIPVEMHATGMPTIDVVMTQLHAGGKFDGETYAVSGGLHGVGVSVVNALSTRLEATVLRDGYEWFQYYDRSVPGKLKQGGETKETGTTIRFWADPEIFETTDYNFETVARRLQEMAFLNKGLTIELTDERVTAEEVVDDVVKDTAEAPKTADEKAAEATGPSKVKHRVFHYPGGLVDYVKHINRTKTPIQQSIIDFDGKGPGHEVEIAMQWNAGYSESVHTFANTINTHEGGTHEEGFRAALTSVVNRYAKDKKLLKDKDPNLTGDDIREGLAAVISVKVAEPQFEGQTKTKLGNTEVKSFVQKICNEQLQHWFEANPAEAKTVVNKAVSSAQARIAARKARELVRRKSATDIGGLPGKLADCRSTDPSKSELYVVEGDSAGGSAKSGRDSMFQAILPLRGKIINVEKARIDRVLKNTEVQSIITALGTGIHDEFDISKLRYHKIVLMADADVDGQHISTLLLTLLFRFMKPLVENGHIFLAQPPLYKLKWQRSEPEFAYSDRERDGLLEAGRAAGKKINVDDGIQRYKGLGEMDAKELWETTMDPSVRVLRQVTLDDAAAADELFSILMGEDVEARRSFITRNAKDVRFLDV

[5] = molecular target: DNA gyrase subunit B (Staphylococcus aureus) (UniProt P0A0K8); assay: Inhibition of Staphylococcus aureus GyrB at 50 uM
Sequence of DNA gyrase subunit B (Staphylococcus aureus) (P0A0K8 2-644 limits assumed): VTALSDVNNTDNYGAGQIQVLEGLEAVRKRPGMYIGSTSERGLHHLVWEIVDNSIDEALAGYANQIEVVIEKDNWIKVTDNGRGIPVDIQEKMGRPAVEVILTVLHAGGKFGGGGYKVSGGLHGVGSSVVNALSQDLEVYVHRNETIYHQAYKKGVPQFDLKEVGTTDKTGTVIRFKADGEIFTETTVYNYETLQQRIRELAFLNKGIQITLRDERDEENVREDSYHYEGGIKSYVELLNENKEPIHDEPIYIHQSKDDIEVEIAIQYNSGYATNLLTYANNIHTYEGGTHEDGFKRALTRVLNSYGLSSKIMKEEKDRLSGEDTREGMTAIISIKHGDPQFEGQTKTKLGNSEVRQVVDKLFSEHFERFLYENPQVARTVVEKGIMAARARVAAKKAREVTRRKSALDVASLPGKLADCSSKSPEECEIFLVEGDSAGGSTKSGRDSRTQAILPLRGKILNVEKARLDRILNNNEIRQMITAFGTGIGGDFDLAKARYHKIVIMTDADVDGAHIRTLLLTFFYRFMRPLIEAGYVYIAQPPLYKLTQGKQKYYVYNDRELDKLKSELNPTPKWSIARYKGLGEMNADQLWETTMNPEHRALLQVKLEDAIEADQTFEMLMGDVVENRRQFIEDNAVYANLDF

[6] = molecular target: DNA gyrase subunit B (Escherichia coli) (UniProt P0AES6); assay: Inhibition of Escherichia coli GyrB at 50 uM

Compound	MIC [1] [µM]	pIC50 (DNA gyrase subunit B)	pIC50 [2]	cytotoxicity at 48 h, 100 µM [3] [%]	ΔTm [4] [°C]	inhibition [5]	inhibition [6]
CCOC(=O)c1cc2cc(N3CCN(C(=O)c4ncccc4C(F)(F)F)CC3)ccc2o1	26.7 (≈ 11.9 µg/mL)	4.63	5.11	14			
CCOC(=O)c1cc2cc(N3CCN(C(=O)c4ccccc4OC(F)(F)F)CC3)ccc2o1	30.2 (≈ 14 µg/mL)	4.54	4.81	27			
CCOC(=O)c1cc2cc(N3CCN(C(=O)c4ccco4)CC3)ccc2o1	43.6 (≈ 16.1 µg/mL)	4.43	4.61	17			
CCOC(=O)c1cc2cc(N3CCN(C(=O)Cc4ccc(F)cc4)CC3)ccc2o1	40.2 (≈ 16.5 µg/mL)	4.42	4.57	30.4			
CCOC(=O)c1cc2cc(N3CCN(C(=O)CCc4ccc(F)cc4)CC3)ccc2o1	9.57 (≈ 4.06 µg/mL)	5.21	5.51	14.7			
CCOC(=O)c1cc2cc(N3CCN(C(=O)COc4ccccc4)CC3)ccc2o1	9.35 (≈ 3.82 µg/mL)	5.40	5.94	7.65			
CCOC(=O)c1cc2cc(N3CCN(C(=O)c4cccc(OC)c4)CC3)ccc2o1	9.67 (≈ 3.95 µg/mL)	5.30	5.60	15.3			
CCOC(=O)c1cc2cc(N3CCN(C(=O)c4ccc(C(F)(F)F)cc4)CC3)ccc2o1	54 (≈ 24.1 µg/mL)	4.28	4.35	3.5			
CO[C@@H]1[C@@H](OC(N)=O)[C@@H](O)[C@H](Oc2ccc3c(O)c(NC(=O)c4ccc(O)c(CC=C(C)C)c4)c(=O)oc3c2C)OC1(C)C [NOVOBIOCIN]	> 200			19.4			
CC[C@@H](CO)NCCN[C@@H](CC)CO [ETHAMBUTOL]	9.84 (≈ 2.01 µg/mL)						
CCOC(=O)c1cc2cc(N3CCN(C(=O)Cc4ccc(Cl)cc4)CC3)ccc2o1	20.2 (≈ 8.63 µg/mL)	4.84	5.05	29.2			
CCOC(=O)c1cc2cc(N3CCN(C(=O)Cc4ccc(Br)cc4)CC3)ccc2o1	19.8 (≈ 9.33 µg/mL)	4.78	5.28	53			
CCOC(=O)c1cc2cc(N3CCN(C(=O)Cc4ccccc4)CC3)ccc2o1	12.3 (≈ 4.84 µg/mL)	5.04	5.17	15.1			
NNC(=O)c1ccncc1 [ISONIAZID]	0.66 (≈ 0.0905 µg/mL)						
CCOC(=O)c1cc2cc(N3CCN(C(=O)Cc4ccc(OC)cc4)CC3)ccc2o1	18.2 (≈ 7.68 µg/mL)	4.99	5.13	7.39			
CCOC(=O)c1cc2cc(N3CCN(C(=O)c4c(F)cc(OC)cc4F)CC3)ccc2o1	25.4 (≈ 11.3 µg/mL)	4.62	5.01	7.03			

Compound	MIC [1] [µM]	pIC50 (DNA gyrase subunit B)	pIC50 [2]	cytotoxicity at 48 h, 100 µM [3] [%]	ΔTm [4] [°C]	inhibition [5]	inhibition [6]
CCOC(=O)c1cc2cc(N3CCN(C(=O)CC4CCCCC4)CC3)ccc2o1	38.4 (≈ 15.3 µg/mL)	4.44	4.60	31.4			
CC1COc2c(N3CCN(C)CC3)c(F)cc3c(=O)c(C(=O)O)cn1c23 (stereo unspecified) [OFLOXACIN]	2.16 (≈ 0.781 µg/mL)						
CCOC(=O)c1cc2cc(N3CCN(C(=O)c4ccc(C5CCOCC5)cc4)CC3)ccc2o1	9.8 (≈ 4.53 µg/mL)	5.17	6.04	6.75			
CCOC(=O)c1cc2cc(N3CCN(C(=O)Cc4c(F)cc(F)cc4F)CC3)ccc2o1	17.1 (≈ 7.61 µg/mL)	4.91	5.21	14			
CCOC(=O)c1cc2cc(N3CCN(C(=O)c4c(Cl)cccc4Cl)CC3)ccc2o1	10 (≈ 4.49 µg/mL)	4.97	5.51	6.98			
CCOC(=O)c1cc2cc(N3CCN(C(=O)C4Cc5ccccc5N4)CC3)ccc2o1 (stereo unspecified)	9.23 (≈ 3.87 µg/mL)	5.41	6.08	29.8			
CCOC(=O)c1cc2cc(N3CCN(C(=O)c4ccccc4C(F)(F)F)CC3)ccc2o1	38.4 (≈ 17.2 µg/mL)	4.43	4.58	14			
CCOC(=O)c1cc2cc(N3CCN(C(=O)c4c(F)cccc4F)CC3)ccc2o1	11.6 (≈ 4.81 µg/mL)	5.21	5.54	7.54			
CCOC(=O)c1sc(-c2ccccc2)nc1N1CCC(NCc2ccc(F)cc2)CC1	28.4 (≈ 12.5 µg/mL)						
COc1c(N2C[C@@H]3CCCN[C@@H]3C2)c(F)cc2c(=O)c(C(=O)O)cn(C3CC3)c12 [MOXIFLOXACIN]	8.6 (≈ 3.45 µg/mL)	< 4.30					
CCOC(=O)c1cc2cc(N3CCN(C(=O)c4cccc5ccccc45)CC3)ccc2o1	13.2 (≈ 5.64 µg/mL)	5.04	5.44	3.64			
CCOC(=O)c1cc2cc(N3CCN(C(=O)C4CCN(C(=O)OC(C)(C)C)CC4)CC3)ccc2o1	9.18 (≈ 4.46 µg/mL)	5.49	6.09	3.21	2.7	inactive	inactive
CCOC(=O)c1cc2cc(N3CCN(C(=O)c4cccnc4Cl)CC3)ccc2o1	11 (≈ 4.54 µg/mL)	5.10	5.82	7.55			
CCOC(=O)c1cc2cc(N3CCN(C(=O)CC(C)C)CC3)ccc2o1	32.1 (≈ 11.5 µg/mL)	4.39	4.54	8.71			
CCOC(=O)c1cc2cc(N3CCN(C(=O)c4nccnc4Cl)CC3)ccc2o1	13.9 (≈ 5.77 µg/mL)	4.90	5.51	30.1			

Source: ChEMBL document CHEMBL3352198, “Design, synthesis, biological evaluation of substituted benzofurans as DNA gyraseB inhibitors of Mycobacterium tuberculosis” (Bioorg Med Chem, 2014)
